Test results published in the RNAGym collection of RNA variant scans (doi:10.1038/s41586-018-0170-7).

B1: tRNA (parent)
chain: GUUCCGUUGGCGUAAUGGUAACGCGUCUCCCUCCUAAGGAGAAGACUGCGGGUUCGAGUCCCGUACGGAACG

Variants of: B1
Assay: yeast fitness, log relative to wild type (ln ratio); higher = fitter; tRNA-Arg(CCU), competitive growth, 37 C, 1 M NaCl
Outline: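 Genotype fitness is expressed as the natural log of its generations over those of the wild type. Each pool of the tRNA-Arg(CCU) variant library, carried on a HIS3 centromeric plasmid in BY4742 lacking the chromosomal gene, came from one of two independent transformations and grew 4 generations in SC-HIS at 30 °C before ~6.5 generations (~26.5 h) in SC-HIS 1M NaCl at 37 °C. Generation numbers used OD-scaled log2 output/input frequencies from 125 bp paired-end Illumina sequencing, combined across replicates by inverse-variance weighting.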

Question: For GGUCCGUUGGCGUAAUGGUAACGCGUCUCCCUCCUAAGGAGACGAUUGCGGGUUCGAGUCCCGUAAGGGAUG [U2G A43C C46U C66A A69G C71U], which “yeast fitness (ln)” value is on record?
Answer: -0.302

Question: For AUUCCAUUGGCGUAAUGGUAACGCGUUUCCCUCCUAAGGAGAAGACUGCGGGUUCGAGUCCCGUAUGGAAUG [G1A G6A C27U C66U C71U], which “yeast fitness (ln)” value is on record?
Answer: -0.0761

Question: With GUUCCAUUGGCGUAAUGGUAACGCGUCUCCCUCCUAAGGAGAAGAUUGCGGGUUCGAGUCCCGUACGGAGUG [G6A C46U A70G C71U] as the variant, how does the “yeast fitness (ln)” value read?
Answer: -0.145

Question: For GCUCCGUUGGCGUAAUGGUAACGCGUUUCCCUCCUAAGGAGAAGAUUGCGGGUUCGAGUCCCGUACGGGUCG [U2C C27U C46U A69G A70U], which “yeast fitness (ln)” value is on record?
Answer: -0.198

Question: Which “yeast fitness (ln)” value does the source give for AGUCCGUUGGCGUAAUGGUAACGCGUUUCCCUCCUAAGGAGAAGACUGCGGGUUCGAGUCCCGUAAGGAUUG [G1A U2G C27U C66A A70U C71U] here?
Answer: -0.243

Question: For GGUCCGUUGGCGUAAUGGUAACGCGUUUCCCUCCUAAGGAGAAGAUUGCGGGUUCGAGUCCCGUAAGGAGCG [U2G C27U C46U C66A A70G], which “yeast fitness (ln)” value is on record?
Answer: -0.0963

Question: Which “yeast fitness (ln)” value does the source give for AGUCCAUUGGCGUAAUGGUAACGCGUCUCCCUCCUAAGGAGAAGAUUGCGGGUUCGAGUCCCGUACGGAUUG [G1A U2G G6A C46U A70U C71U] here?
Answer: -0.559

Question: For GGUCCAUUGGCGUAAUGGUAACGCGUCUCCCUCCUAAGGAGAAGACUGCGGGUUCGAGUCCCGUAUGGGUUG [U2G G6A C66U A69G A70U C71U], which “yeast fitness (ln)” value is on record?
Answer: -0.641

Question: With GGUCCAUUGGCGUAAUGGUAACGCGUCUCCCUCCUAAGGAGAAGACUGCGGGUUCGAGUCCCGUAAGGAACG [U2G G6A C66A] as the variant, how does the “yeast fitness (ln)” value read?
Answer: -0.111

Question: Which “yeast fitness (ln)” value does the source give for GCUCCGUUGGCGUAAUGGUAACGCGUUUCCCUCCUAAGGAGAAGAUUGCGGGUUCGAGUCCCGUAUGGAGUG [U2C C27U C46U C66U A70G C71U] here?
Answer: -0.075

Question: Which “yeast fitness (ln)” value does the source give for AGUCCGUUGGCGUAAUGGUAACGCGUCUCCCUCCUAAGGAGAAGACUGCGGGUUCGAGUCCCGUAAGGAUCG [G1A U2G C66A A70U] here?
Answer: -0.0922

Question: For AGUCCGUUGGCGUAAUGGUAACGCGUCUCCCUCCUAAGGAGAAGAUUGCGGGUUCGAGUCCCGUAUGGAUUG [G1A U2G C46U C66U A70U C71U], which “yeast fitness (ln)” value is on record?
Answer: -0.185

Question: Which “yeast fitness (ln)” value does the source give for AUUCCAUUGGCGUAAUGGUAACGCGUCUCCCUCCUAAGGAGACGACUGCGGGUUCGAGUCCCGUACGGAGUG [G1A G6A A43C A70G C71U] here?
Answer: -0.27

Question: With GCUCCAUUGGCGUAAUGGUAACGCGUCUCCCUCCUAAGGAGAAGACUGCGGGUUCGAGUCCCGUAUGGGGCG [U2C G6A C66U A69G A70G] as the variant, how does the “yeast fitness (ln)” value read?
Answer: -0.0273

Question: With AGUCCAUUGGCGUAAUGGUAACGCGUCUCCCUCCUAAGGAGACGACUGCGGGUUCGAGUCCCGUACGGAGUG [G1A U2G G6A A43C A70G C71U] as the variant, how does the “yeast fitness (ln)” value read?
Answer: -0.224

Question: With GGUCCGUUGGCGUAAUGGUAACGCGUCUCCCUCCUAAGGAGAAGAUUGCGGGUUCGAGUCCCGUAUGGGGCG [U2G C46U C66U A69G A70G] as the variant, how does the “yeast fitness (ln)” value read?
Answer: -0.174

Question: Which “yeast fitness (ln)” value does the source give for AGUCCUUUGGCGUAAUGGUAACGCGUCUCCCUCCUAAGGAGACGACUGCGGGUUCGAGUCCCGUAUGGAGCG [G1A U2G G6U A43C C66U A70G] here?
Answer: -0.271

Question: With ACUCCGUUGGCGUAAUGGUAACGCGUUUCCCUCCUAAGGAGACGAUUGCGGGUUCGAGUCCCGUAAGGAAUG [G1A U2C C27U A43C C46U C66A C71U] as the variant, how does the “yeast fitness (ln)” value read?
Answer: -0.24

Question: Which “yeast fitness (ln)” value does the source give for AGUCCGUUGGCGUAAUGGUAACGCGUCUCCCUCCUAAGGAGAAGACUGCGGGUUCGAGUCCCGUAUGGAGUG [G1A U2G C66U A70G C71U] here?
Answer: -0.187

Question: With GUUCCAUUGGCGUAAUGGUAACGCGUUUCCCUCCUAAGGAGAAGACUGCGGGUUCGAGUCCCGUAUGGGGCG [G6A C27U C66U A69G A70G] as the variant, how does the “yeast fitness (ln)” value read?
Answer: -0.368

Question: With AGUCCGUUGGCGUAAUGGUAACGCGUCUCCCUCCUAAGGAGACGACUGCGGGUUCGAGUCCCGUAUGGAGUG [G1A U2G A43C C66U A70G C71U] as the variant, how does the “yeast fitness (ln)” value read?
Answer: -0.22

Question: Which “yeast fitness (ln)” value does the source give for AGUCCAUUGGCGUAAUGGUAACGCGUCUCCCUCCUAAGGAGACGACUGCGGGUUCGAGUCCCGUAUGGGUUG [G1A U2G G6A A43C C66U A69G A70U C71U] here?
Answer: -0.396

Question: Which “yeast fitness (ln)” value does the source give for GUUCCAUUGGCGUAAUGGUAACGCGUUUCCCUCCUAAGGAGAAGACUGCGGGUUCGAGUCCCGUACGGAACG [G6A C27U] here?
Answer: -0.0758

Question: With GUUCCAUUGGCGUAAUGGUAACGCGUUUCCCUCCUAAGGAGAAGAUUGCGGGUUCGAGUCCCGUAUGGAGCG [G6A C27U C46U C66U A70G] as the variant, how does the “yeast fitness (ln)” value read?
Answer: -0.0516

Question: Which “yeast fitness (ln)” value does the source give for AUUCCAUUGGCGUAAUGGUAACGCGUCUCCCUCCUAAGGAGAAGACUGCGGGUUCGAGUCCCGUAUGGGGUG [G1A G6A C66U A69G A70G C71U] here?
Answer: -0.145

Question: Which “yeast fitness (ln)” value does the source give for GCUCCGUUGGCGUAAUGGUAACGCGUUUCCCUCCUAAGGAGAAGACUGCGGGUUCGAGUCCCGUAUGGGAUG [U2C C27U C66U A69G C71U] here?
Answer: -0.303

Question: For GCUCCGUUGGCGUAAUGGUAACGCGUUUCCCUCCUAAGGAGACGAUUGCGGGUUCGAGUCCCGUACGGGAUG [U2C C27U A43C C46U A69G C71U], which “yeast fitness (ln)” value is on record?
Answer: -0.118

Question: Which “yeast fitness (ln)” value does the source give for GUUCCGUUGGCGUAAUGGUAACGCGUUUCCCUCCUAAGGAGAAGAUUGCGGGUUCGAGUCCCGUAUGGGGCG [C27U C46U C66U A69G A70G] here?
Answer: -0.197

Question: Which “yeast fitness (ln)” value does the source give for GCUCCUUUGGCGUAAUGGUAACGCGUUUCCCUCCUAAGGAGAAGAUUGCGGGUUCGAGUCCCGUAUGGAUUG [U2C G6U C27U C46U C66U A70U C71U] here?
Answer: -0.335

Question: Which “yeast fitness (ln)” value does the source give for GCUCCGUUGGCGUAAUGGUAACGCGUCUCCCUCCUAAGGAGACGACUGCGGGUUCGAGUCCCGUACGGAGUG [U2C A43C A70G C71U] here?
Answer: -0.0158

Question: For ACUCCAUUGGCGUAAUGGUAACGCGUUUCCCUCCUAAGGAGACGACUGCGGGUUCGAGUCCCGUAUGGGGUG [G1A U2C G6A C27U A43C C66U A69G A70G C71U], which “yeast fitness (ln)” value is on record?
Answer: -0.255

Question: For AUUCCUUUGGCGUAAUGGUAACGCGUCUCCCUCCUAAGGAGAAGAUUGCGGGUUCGAGUCCCGUAAGGAAUG [G1A G6U C46U C66A C71U], which “yeast fitness (ln)” value is on record?
Answer: 0.0017

Question: With AUUCCGUUGGCGUAAUGGUAACGCGUCUCCCUCCUAAGGAGACGAUUGCGGGUUCGAGUCCCGUACGGAACG [G1A A43C C46U] as the variant, how does the “yeast fitness (ln)” value read?
Answer: -0.059

Question: With AGUCCUUUGGCGUAAUGGUAACGCGUUUCCCUCCUAAGGAGAAGACUGCGGGUUCGAGUCCCGUAUGGGGUG [G1A U2G G6U C27U C66U A69G A70G C71U] as the variant, how does the “yeast fitness (ln)” value read?
Answer: -0.446

Question: Which “yeast fitness (ln)” value does the source give for AUUCCUUUGGCGUAAUGGUAACGCGUCUCCCUCCUAAGGAGACGACUGCGGGUUCGAGUCCCGUAUGGGGUG [G1A G6U A43C C66U A69G A70G C71U] here?
Answer: -0.371

Question: With AUUCCGUUGGCGUAAUGGUAACGCGUUUCCCUCCUAAGGAGACGAUUGCGGGUUCGAGUCCCGUAUGGGUCG [G1A C27U A43C C46U C66U A69G A70U] as the variant, how does the “yeast fitness (ln)” value read?
Answer: -0.4

Question: Which “yeast fitness (ln)” value does the source give for GGUCCAUUGGCGUAAUGGUAACGCGUCUCCCUCCUAAGGAGACGAUUGCGGGUUCGAGUCCCGUAAGGGAUG [U2G G6A A43C C46U C66A A69G C71U] here?
Answer: -0.341
